# Data taken from article PMC6287413 (Drug Design, Development and Therapy, 2018).
# Where a SMILES comes first, the peptide text is derived from it.
# Molecular target: T1, PTP1B (Homo sapiens, UniProt P18031)
# T1 sequence (P18031 1-435): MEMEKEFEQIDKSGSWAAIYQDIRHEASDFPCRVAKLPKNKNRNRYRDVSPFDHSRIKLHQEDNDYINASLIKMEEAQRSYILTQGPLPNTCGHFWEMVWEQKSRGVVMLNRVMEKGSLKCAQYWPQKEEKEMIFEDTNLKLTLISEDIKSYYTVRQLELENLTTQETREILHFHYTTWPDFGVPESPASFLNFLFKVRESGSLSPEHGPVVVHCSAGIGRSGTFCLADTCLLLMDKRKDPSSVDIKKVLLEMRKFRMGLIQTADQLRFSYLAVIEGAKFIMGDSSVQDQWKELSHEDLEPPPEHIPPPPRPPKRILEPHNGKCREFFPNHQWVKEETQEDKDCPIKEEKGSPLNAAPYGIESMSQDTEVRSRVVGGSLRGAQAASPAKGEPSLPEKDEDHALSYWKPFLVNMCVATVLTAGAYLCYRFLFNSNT
# Assay: Inhibitory activity analysis with recombinant PTP1B phosphatase
# Format: biochemical
# In short: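 Recombinant phosphatase at 1.5 µg/mL […] final in 10 mM HEPES, pH 7.4. Each enzyme was left untreated (control) or treated with peptide solutions over a range of concentrations and incubation times, at 37°C. Para-nitrophenyl phosphate (2 mM) was the chromogenic substrate, read at 405 nm. Every experiment was run three or more times.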
row,Compound,IC50
1,N[C@@H](CC(=O)O)C(=O)N[C@@H](Cc1ccccc1)C(=O)O [Asp-Phe] (H-Asp-Phe-OH),52.6 ± 3.7 µM
2,N[C@@H](Cc1ccccc1)C(=O)N[C@@H](CC(=O)O)C(=O)N[C@@H](Cc1ccccc1)C(=O)O [Phe-Asp-Phe] (H-Phe-Asp-Phe-OH),255 ± 29.4 µM
3,N[C@@H](Cc1ccccc1)C(=O)N[C@@H](CC(=O)O)C(=O)O [Phe-Asp] (H-Phe-Asp-OH),52.1 ± 1.4 µM
4,N[C@@H](Cc1ccccc1)C(=O)N[C@@H](Cc1ccccc1)C(=O)N[C@@H](CC(=O)O)C(=O)O [Phe-Phe-Asp] (H-Phe-Phe-Asp-OH),104 ± 15.9 µM
